In ChEMBL document CHEMBL1124617, “Approaches to isozyme-specific inhibitors. 16. A novel methyl-C5' covalent adduct of L-ethionine and beta,gamma-imido-ATP as a potent multisubstrate inhibitor of rat methionine adenosyltransferases” (J Med Chem, 1989) one finds Ki data, which are given here for three compounds.

What all share (format): protein assay
For assay [1], the target named is T1, S-adenosylmethionine synthetase (MAT 1 and MAT 2) (Rattus norvegicus, UniProt P13444+P18298). As to the kind of experiment: Compound was tested for inhibition constant with kidney form of M-2 variants of Rat methionine adenosyltransferase when Methionine was the variable substrate. Put shortly: (§1)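 Rat M-2 (normal tissue) isozyme. With methionine as the variable substrate, MgATP was fixed at 2 mM. With MgATP as the variable substrate, methionine was fixed at 60 µM. The MgATP KM was 0.14 mM. Ki values come from kinetic analysis of inhibition against each substrate.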

In assay [2] the target is T1, S-adenosylmethionine synthetase (MAT 1 and MAT 2). The experiment in a line: Compound was tested for inhibition constant with kidney form of M-T variants of Rat methionine adenosyltransferase when ATP was the variable substrate.
For assay [3] the target is unchanged. The experiment in a line: Compound was tested for inhibition constant with kidney form of M-T variants of Rat methionine adenosyltransferase when Methionine was the variable substrate.
Assay [4] shares this target. The experiment in a line: Compound was tested for inhibition constant with kidney form of M-2 variants of Rat methionine adenosyltransferase when ATP was the variable substrate. The procedure, abridged:
as §1

Molecules are shown by their SMILES.

In general, Ki refers to the dissociation constant of the complex between target and ligand, obtained from inhibition or displacement. Read a high Ki as a looser hold on the target. As to `Nc1ncnc2c1ncn2[C@@H]1O[C@H]([C@H](CSCCC(N)C(=O)O)OP(=O)(O)OP(=O)(O)NP(=O)(O)O)[C@@H](O)[C@H]1O` (some centres not stated), the Ki in assay [1] turned out to be 650 nM; in assay [2], 210 nM; in assay [3], 670 nM; in assay [4], 130 nM.

Regarding `Nc1ncnc2c1ncn2[C@@H]1O[C@H]([C@@H](CCSCCC(N)C(=O)O)OP(=O)(O)OP(=O)(O)NP(=O)(O)O)[C@@H](O)[C@H]1O` (some centres not stated), the Ki in assay [1] is 2100 nM; in assay [2], 160 nM; in assay [3], 1100 nM; in assay [4], 110 nM.

Take `Nc1ncnc2c1ncn2[C@@H]1O[C@H]([C@H](CCSCCC(N)C(=O)O)OP(=O)(O)OP(=O)(O)NP(=O)(O)O)[C@@H](O)[C@H]1O` (some centres not stated): the Ki stood at 5400 nM in assay [1], 410 nM in assay [2], 2700 nM in assay [3] and 270 nM in assay [4].
